Measurements: ChEMBL document CHEMBL1122798, “Trypanocidal 1,3-arylene diketone bis(guanylhydrazone)s. Structure-activity relationships among substituted and heterocyclic analogues” (1984)

What was measured:
Type in all cases: functional
Mus musculus [1] = test: Compound was tested for Trypanocidal Activity in mice at 15 mg/kg; 0/10
Mus musculus [2] = test: Compound was tested for Trypanocidal Activity in mice at 150 mg/kg; 0/5
Mus musculus [3] = test: Compound was tested for Trypanocidal Activity in mice at 40 mg/kg; 0/5
Mus musculus [4] = test: Compound was tested for Trypanocidal Activity in mice at 100 mg/kg; 0/5
Mus musculus [5] = test: Compound was tested for Trypanocidal Activity in mice at 60 mg/kg; 0/5
Mus musculus [6] = test: Compound was tested for Trypanocidal Activity in mice at 15 mg/kg; 14/25
Mus musculus [7] = species on record: Mus musculus; test: Effective dose against Trypanosoma brucei infection in mice
Outline: (§1)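 Female Swiss-Webster mice (20–25 g) were infected ip with 5×10^4 T. brucei EATRO 110 organisms in fresh mouse blood diluted with minimum essential medium. Groups of 5 or 10 received a single ip dose in normal saline (solution or milled suspension, 20 μL/g) 6 h post-infection. Deaths within 72 h were scored as toxic. Survivors aparasitemic at 28 days (tail-blood wet films, phase contrast) counted as cures. ED50 was computed by Bliss/Litchfield–Wilcoxon, excluding toxic dosages.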

Mus musculus [8] = test: Compound was tested for Trypanocidal Activity in mice at 100 mg/kg; 1/5
Mus musculus [9] = test: Compound was tested for Trypanocidal Activity in mice at 10 mg/kg; 11/30
Mus musculus [10] = test: Compound was tested for Trypanocidal Activity in mice at 25 mg/kg; 16/20
Mus musculus [11] = test: Compound was tested for Trypanocidal Activity in mice at 4 mg/kg; 0/10
Mus musculus [12] = test: Compound was tested for Trypanocidal Activity in mice at 6 mg/kg; 0/20
Mus musculus [13] = test: Compound was tested for Trypanocidal Activity in mice at 60 mg/kg; 5/5
Mus musculus [14] = test: Compound was tested for Trypanocidal Activity in mice at 40 mg/kg; 13/15
Mus musculus [15] = test: Compound was tested for Trypanocidal Activity in mice at 25 mg/kg; 1/20
Mus musculus [16] = test: Compound was tested for Trypanocidal Activity in mice at 100 mg/kg; 3/10
Mus musculus [17] = test: Compound was tested for Trypanocidal Activity in mice at 60 mg/kg; 9/25; outline: as §1
Mus musculus [18] = test: Compound was tested for Trypanocidal Activity in mice at 6 mg/kg; 0/5
Mus musculus [19] = test: Compound was tested for Trypanocidal Activity in mice at 10 mg/kg; 0/5
Mus musculus [20] = test: Compound was tested for Trypanocidal Activity in mice at 40 mg/kg; 12/25
Mus musculus [21] = test: Compound was tested for Trypanocidal Activity in mice at 150 mg/kg; 1/5
Mus musculus [22] = test: Compound was tested for Trypanocidal Activity in mice at 25 mg/kg; 0/15
Mus musculus [23] = test: Compound was tested for Trypanocidal Activity in mice at 15 mg/kg; 10/10
Mus musculus [24] = test: Compound was tested for Trypanocidal Activity in mice at 6 mg/kg; 20/20
Mus musculus [25] = test: Compound was tested for Trypanocidal Activity in mice at 4 mg/kg; 9/10
Mus musculus [26] = test: Compound was tested for Trypanocidal Activity in mice at 0.4 mg/kg; 19/35
Mus musculus [27] = test: Compound was tested for Trypanocidal Activity in mice at 10 mg/kg; 10/10
Mus musculus [28] = test: Compound was tested for Trypanocidal Activity in mice at 1.0 mg/kg; 8/10
Mus musculus [29] = test: Compound was tested for Trypanocidal Activity in mice at 0.25 mg/kg; 0/30
Mus musculus [30] = test: Compound was tested for Trypanocidal Activity in mice at 0.6 mg/kg; 20/30
Mus musculus [31] = test: Compound was tested for Trypanocidal Activity in mice at 1.5 mg/kg; 10/10
Mus musculus [32] = test: Compound was tested for Trypanocidal Activity in mice at 25 mg/kg; 4/5
Mus musculus [33] = test: Compound was tested for Trypanocidal Activity in mice at 0.15 mg/kg; 0/10
Mus musculus [34] = test: Compound was tested for Trypanocidal Activity in mice at 2.5 mg/kg; 20/20
Mus musculus [35] = test: Compound was tested for Trypanocidal Activity in mice at 15 mg/kg; 0/5
Mus musculus [36] = test: Compound was tested for Trypanocidal Activity in mice at 25 mg/kg; 0/5
Mus musculus [37] = test: Compound was tested for Trypanocidal Activity in mice at 15 mg/kg; 16/20
Mus musculus [38] = test: Compound was tested for Trypanocidal Activity in mice at 10 mg/kg; 14/20
Mus musculus [39] = test: Compound was tested for Trypanocidal Activity in mice at 25 mg/kg; 7/10
Mus musculus [40] = test: Compound was tested for Trypanocidal Activity in mice at 6 mg/kg; 9/20
Mus musculus [41] = test: Compound was tested for Trypanocidal Activity in mice at 40 mg/kg; 1/5
Mus musculus [42] = test: Compound was tested for Trypanocidal Activity in mice at 4 mg/kg; 0/5

## C/C(=N\NC(=N)N)c1cc(/C(C)=N/NC(=N)N)c(C)nc1C.CS(=O)(=O)O.Cl.Cl
Mus musculus [1]
  Cures/total: 0
Mus musculus [2]
  Cures/total: 0
Mus musculus [3]
  Cures/total: 0
Mus musculus [4]
  Cures/total: 0
Mus musculus [5]
  Cures/total: 0

## C/C(=N\NC(=N)N)c1ccc(/C(C)=N/NC(=N)N)s1.CC(C)O.Cl
Mus musculus [6]
  Cures/total: 14
Mus musculus [7]
  ED50: 14 mg/kg
Mus musculus [8]
  Cures/total: 1
Mus musculus [9]
  Cures/total: 11
Mus musculus [10]
  Cures/total: 16
Mus musculus [11]
  Cures/total: 0
Mus musculus [12]
  Cures/total: 0
Mus musculus [13]
  Cures/total: 5
Mus musculus [14]
  Cures/total: 13

## C/C(=N\NC(=N)N)c1cc(/C(C)=N/NC(=N)N)cc([N+](=O)[O-])c1.Cl
Mus musculus [15]
  Cures/total: 1
Mus musculus [1]
  Cures/total: 0
Mus musculus [16]
  Cures/total: 3
Mus musculus [17]
  Cures/total: 9
Mus musculus [18]
  Cures/total: 0
Mus musculus [19]
  Cures/total: 0
Mus musculus [20]
  Cures/total: 12
Mus musculus [21]
  Cures/total: 1

## CCCC/C(=N\NC(=N)N)c1cccc(/C(CCCC)=N/NC(=N)N)c1.Cl
Mus musculus [3]
  Cures/total: 0
Mus musculus [22]
  Cures/total: 0
Mus musculus [5]
  Cures/total: 0

## C/C(=N\NC(=N)N)c1cc(/C(C)=N/NC(=N)N)cc(/C(C)=N/NC(=N)N)c1.Cl
Mus musculus [23]
  Mice cured (number): 10
Mus musculus [24]
  Cures/total: 20
Mus musculus [25]
  Cures/total: 9
Mus musculus [7]
  ED50: 0.47 mg/kg
Mus musculus [26]
  Cures/total: 19
Mus musculus [3]
  Cures/total: 0
Mus musculus [27]
  Cures/total: 10
Mus musculus [28]
  Cures/total: 8
Mus musculus [29]
  Cures/total: 0
Mus musculus [30]
  Cures/total: 20
Mus musculus [31]
  Cures/total: 10
Mus musculus [32]
  Cures/total: 4
Mus musculus [5]
  Cures/total: 0
Mus musculus [33]
  Cures/total: 0
Mus musculus [34]
  Cures/total: 20

## Br.C/C(=N\NC1=NCCN1)c1cccc(/C(C)=N/NC2=NCCN2)c1
Mus musculus [3]
  Cures/total: 0
Mus musculus [35]
  Cures/total: 0
Mus musculus [36]
  Cures/total: 0
Mus musculus [19]
  Cures/total: 0

## C/C(=N\NC(=N)N)c1cc(O)cc(/C(C)=N/NC(=N)N)c1.Cl
Mus musculus [37]
  Cures/total: 16
Mus musculus [38]
  Cures/total: 14
Mus musculus [7]
  ED50: 7.3 mg/kg
Mus musculus [39]
  Cures/total: 7
Mus musculus [40]
  Cures/total: 9
Mus musculus [5]
  Cures/total: 0
Mus musculus [41]
  Cures/total: 1
Mus musculus [42]
  Cures/total: 0

## C/C(=N\NC(=N)N)c1cccc(/C(C)=N/NC(=N)N)c1[N+](=O)[O-].Cl
Mus musculus [1]
  Cures/total: 0
Mus musculus [3]
  Cures/total: 0
Mus musculus [36]
  Cures/total: 0
